The values below come from ChEMBL document CHEMBL2413010, “Design and synthesis of 2-phenyl-1,4-dioxa-spiro[4.5]deca-6,9-dien-8-ones as potential anticancer agents starting from cytotoxic spiromamakone A” (Eur J Med Chem, 2013).

Structures are written as SMILES.

The first assay deals with HeLa. The assay can be described thus: Ratio of spiromamakone A IC50 to compound IC50 for human HeLa cells assessed as cell survival after 48 hrs by WST-8 method. It is filed as functional.
Conditions: not given
Consider `O=C1C=C[C@@]2(C=C1Cl)OC[C@@H](c1ccc(I)cc1)O2` (mixture of isomers), for which the “Ratio IC50” value stood at 15.

For the next assay, the system named is HeLa. In words: Cytotoxicity against human HeLa cells assessed as cell survival after 48 hrs by WST-8 method. It is filed as functional, cell-based. To be noted: Homo sapiens, HeLa, 48 h. The method in brief: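 HeLa cells grown in DMEM with 10% FBS, penicillin and streptomycin at 37 °C, 5% CO2. Cells seeded at 1.0 × 10³ per well and left overnight, then exposed for 48 h to compounds in DMSO at various concentrations, with DMSO as negative control. WST-8 added for 1 h at 37 °C; formazan read at 450 nm. IC50 taken as concentration giving 50% cell survival.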
Turning to `O=C1C=CC(=O)C12C(O)C=CC21Oc2cccc3cccc(c23)O1` (configuration not stated), the IC50 came out at 2200 nM.

Take `O=C1C=C[C@@]2(C=C1Cl)OC[C@@H](c1ccc(I)cc1)O2` (mixture of isomers): the IC50 worked out at 140 nM.

For `O=C1C=CC2(C=C1)OCC(c1ccc(-c3cnccc3Cl)cc1)O2` (racemic), the IC50 is 1300 nM.

For `O=C1C=CC2(C=C1)OCC(c1ccc(-c3cccc(Cl)c3)cc1)O2` (racemic), the IC50 was found to be 1400 nM.

Consider `O=C1C=CC2(C=C1)OCC(c1ccc(-c3cccc(C(=O)O)c3)cc1)O2` (racemic), for which the IC50 amounted to 3100 nM.

Take `O=C1C=CC2(C=C1)OCC(c1ccc(-c3ccc(C(=O)O)cc3)cc1)O2` (racemic): the IC50 is 1700 nM.

With `COC(=O)c1cccc(-c2ccc(C3COC4(C=CC(=O)C=C4)O3)cc2)c1` (racemic), the IC50 came to 1500 nM.

As to `COC(=O)c1ccc(-c2ccc(C3COC4(C=CC(=O)C=C4)O3)cc2)cc1` (racemic), the IC50 was 2600 nM.

In the case of `CCCOC(=O)c1cccc(-c2ccc(C3COC4(C=CC(=O)C=C4)O3)cc2)c1` (racemic), the IC50 is 800 nM.

Regarding `CCCOC(=O)c1ccc(-c2ccc(C3COC4(C=CC(=O)C=C4)O3)cc2)cc1` (racemic), the IC50 was found to be 820 nM.

Turning to `O=C1C=CC2(C=C1)OCC(c1ccc(-c3cccc(C(F)(F)F)c3)cc1)O2` (racemic), the IC50 was 800 nM.

In the case of `O=C1C=CC2(C=C1)OCC(c1ccc(-c3ccccc3OCc3ccccc3)cc1)O2` (racemic), the IC50 came out at 960 nM.

As to `CN(C)c1ccc(-c2ccc(C3COC4(C=CC(=O)C=C4)O3)cc2)cc1` (racemic), the IC50 is 3500 nM.

Consider `CS(=O)(=O)c1ccc(-c2ccc(C3COC4(C=CC(=O)C=C4)O3)cc2)cc1` (racemic), for which the IC50 was found to be 1700 nM.

On to `CC(=O)Nc1ccc(-c2ccc(C3COC4(C=CC(=O)C=C4)O3)cc2)cc1` (racemic), for which the IC50 was 900 nM.

Regarding `COC(=O)c1cc(-c2ccc(C3COC4(C=CC(=O)C=C4)O3)cc2)ccc1F` (racemic), the half-inhibitory concentration (IC50) worked out at 1800 nM.

Regarding `O=C1C=CC2(C=C1)OCC(c1ccc(-c3cccnc3)cc1)O2` (racemic), the concentration for half-maximal inhibition (IC50) came to 1500 nM.

For `O=C1C=CC2(C=C1)OCC(c1ccc(-c3ccncc3)cc1)O2` (racemic), the IC50 is 4500 nM.

As to `O=C1C=CC2(C=C1)OCC(c1ccc(-c3cncnc3)cc1)O2` (racemic), the IC50 came to 3200 nM.

As to `O=C1C=CC2(C=C1)OCC(c1ccc(-c3ccoc3)cc1)O2` (racemic), the IC50 was found to be 2500 nM.

Consider `O=C1C=CC2(C=C1)OCC(c1ccc(-c3ccsc3)cc1)O2` (racemic), for which the IC50 came to 2500 nM.

In the case of `O=C1C=CC2(C=C1)OCC(c1ccc(-c3cnc4ccccc4c3)cc1)O2` (racemic), the IC50 was determined as 790 nM.

As to `O=C1C=C[C@@]2(C=C1Cl)OC[C@@H](c1ccc(-c3cccnc3)cc1)O2` (racemic), the IC50 was 9400 nM.

With `O=C1C=C[C@@]2(C=C1Cl)OC[C@@H](c1ccc(-c3ccncc3)cc1)O2` (racemic), the IC50 came to 2300 nM.

Take `O=C1C=C[C@@]2(C=C1Cl)OC[C@@H](c1ccc(-c3cncnc3)cc1)O2` (racemic): the IC50 is 4600 nM.

On to `O=C1C=C[C@@]2(C=C1Cl)OC[C@@H](c1ccc(-c3cnc4ccccc4c3)cc1)O2` (racemic), for which the 50% inhibitory concentration (IC50) stood at 2700 nM.

In the case of `O=C1C=CC2(C=C1)OCC(c1ccc(Br)cc1)O2` (racemic), the IC50 turned out to be 2400 nM.

In the case of `O=C1C=CC2(C=C1)OCC(c1cccc(I)c1)O2` (racemic), the IC50 turned out to be 1600 nM.

With `O=C1C=CC2(C=C1)OCC(c1ccc(I)cc1)O2` (racemic), the half-maximal inhibitory concentration (IC50) turned out to be 1100 nM.

Consider `O=C1C=CC2(C=C1)OCC(c1cccc(-c3ccccc3)c1)O2` (racemic), for which the IC50 amounted to 1400 nM.

As for `O=C1C=CC2(C=C1)OCC(c1cccc(-c3cccc(F)c3)c1)O2` (racemic), the IC50 amounted to 1600 nM.

Turning to `O=C1C=CC2(C=C1)OCC(c1cccc(-c3ccc(F)cc3)c1)O2` (racemic), the IC50 came out at 670 nM.

With `O=C1C=CC2(C=C1)OCC(c1cccc(-c3cccc(Cl)c3)c1)O2` (racemic), the IC50 was 1800 nM.

Consider `O=C1C=CC2(C=C1)OCC(c1cccc(-c3ccc(Cl)cc3)c1)O2` (racemic), for which the IC50 was determined as 850 nM.

For `CS(=O)(=O)c1ccc(-c2cccc(C3COC4(C=CC(=O)C=C4)O3)c2)cc1` (racemic), the IC50 came to 790 nM.

Take `CC(=O)Nc1ccc(-c2cccc(C3COC4(C=CC(=O)C=C4)O3)c2)cc1` (racemic): the IC50 was determined as 880 nM.

As for `O=C1C=CC2(C=C1)OCC(c1cccc(-c3cnccc3Cl)c1)O2` (racemic), the IC50 was 1700 nM.

Consider `O=C1C=CC2(C=C1)OCC(c1cccc(-c3ccco3)c1)O2` (racemic), for which the IC50 was determined as 3200 nM.

For the molecule `O=C1C=CC2(C=C1)OCC(c1cccc(-c3ccsc3)c1)O2` (racemic), the IC50 was found to be 910 nM.

Consider `O=C1C=CC2(C=C1)OCC(c1cccc(-c3cccc4ccccc34)c1)O2` (racemic), for which the IC50 stood at 1300 nM.

Turning to `O=C1C=CC2(C=C1)OCC(c1cccc(-c3ccc4ccccc4c3)c1)O2` (racemic), the half-maximal inhibitory concentration (IC50) is 1300 nM.

With `O=C1C=CC2(C=C1)OCC(c1cccc(-c3cnc4ccccc4c3)c1)O2` (racemic), the IC50 worked out at 2400 nM.

As for `O=C1C=CC2(C=C1Cl)OCC(c1ccc(Cl)cc1)O2` (racemic; form 2), the IC50 is 2700 nM.

With `O=C1C=CC2(C=C1Cl)OCC(c1cccc(I)c1)O2` (racemic; form 2), the IC50 is 1600 nM.

For the molecule `O=C1C=C[C@]2(C=C1Cl)OC[C@@H](c1ccc(I)cc1)O2` (relative stereo), the IC50 is 2400 nM.

`O=C1C=CC2(C=C1Cl)OCC(c1cccc(Br)c1)O2` (stereo in doubt): the IC50 was determined as 610 nM.

The assay is the same for the next values; noted with them: hela.
With `O=C1C=CC2(C=C1Cl)OCC(c1ccc(Br)cc1)O2` (mixture of isomers), the IC50 was 4500 nM.

As to `O=C1C=CC2(C=C1Cl)OCC(c1cccc(Br)c1)O2` (racemic), the IC50 is 640 nM.

With `O=C1C=CC2(C=C1Cl)OCC(c1ccc(Cl)cc1)O2` (racemic; form 1), the IC50 came out at 2900 nM.

As to `O=C1C=CC2(C=C1Cl)OCC(c1cccc(I)c1)O2` (racemic; form 1), the IC50 was 1500 nM.

As to `O=C1C=CC2(C=C1Cl)OCC(c1ccc(Br)cc1)O2` (stereo in doubt), the IC50 was 2100 nM.
